ChEMBL document CHEMBL1143320, “Benzyldihydroxyoctenone, a novel anticancer agent, induces apoptosis via mitochondrial-mediated pathway in androgen-sensitive LNCaP prostate cancer cells” (Bioorg Med Chem Lett, 2009)
The source made the active and inactive calls.

Assays:
Type in all cases: functional, cell-based
[1] = tested on: LNCaP; experiment: Induction of apoptosis in human LNCAP cells assessed as inhibition of AR protein expression at 30 uM by Western blot; conditions: TDE = time-dependent effect
[2] = tested on: LNCaP; experiment: Cell cycle arrest in human LNCAP cells assessed as accumulation at subG1 phase at 30 uM by flow cytometry; conditions: TDE = time-dependent effect
Procedure, shortened: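 LNCaP cells exposed for various times, then fixed nuclei stained with propidium iodide. DNA content read by flow cytometry, 10,000 nuclei per sample. Sub-G1 fraction reported as means ± SD of three separate experiments.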

[3] = tested on: LNCaP; experiment: Induction of apoptosis in human LNCAP cells assessed as decrease in Bcl-XL levels at 30 uM after 24 hrs by Western blot
Procedure, shortened: (§1)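 Cells were treated for various times and total cell lysates prepared. Lysates were resolved on 8–14% polyacrylamide gels and immunoblotted with an antibody to each protein, with b-actin as internal control.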

[4] = tested on: LNCaP; experiment: Induction of apoptosis in human LNCAP cells assessed as inhibition of PSA mRNA transcription at 30 uM after 24 hrs by RT-PCR
Procedure, shortened: (§2)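 Cells were treated as for the blots (24 h compound, then DHT 1.0 nM or none). Total RNA (2 µg) was reverse-transcribed and AR and PSA were quantified by real-time PCR. Relative levels were calculated by the comparative threshold cycle method, with GAPDH as housekeeping gene.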

[5] = tested on: LNCaP; experiment: Induction of apoptosis in human LNCAP cells assessed as PARP cleavage at 30 uM after 24 hrs by Western blot; procedure, shortened: as §1
[6] = tested on: LNCaP; experiment: Induction of apoptosis in human LNCAP cells assessed as procaspase-3 cleavage at 30 uM after 24 hrs by Western blot; procedure, shortened: as §1
[7] = tested on: LNCaP; experiment: Induction of apoptosis in human LNCAP cells assessed as procaspase-8 cleavage at 30 uM by Western blot; conditions: TDE = time-dependent effect; procedure, shortened: as §1
[8] = tested on: LNCaP; experiment: Induction of apoptosis in human LNCAP cells assessed as inhibition of PSA mRNA transcription at 30 uM after 24 hrs by RT-PCR in presence of DHT; procedure, shortened: as §2
[9] = tested on: LNCaP; experiment: Induction of apoptosis in human LNCAP cells assessed as inhibition of AR mRNA transcription at 30 uM after 24 hrs by RT-PCR; procedure, shortened: as §2
[10] = tested on: LNCaP; experiment: Induction of apoptosis in human LNCAP cells assessed as decrease in procaspase-8 expression at 30 uM after 24 hrs by Western blot; procedure, shortened: as §1
[11] = tested on: LNCaP; experiment: Induction of apoptosis in human LNCAP cells assessed as increase in mitochondrial cytochrome C release at 30 uM after 24 hrs by Western blot; procedure, shortened: as §1
[12] = tested on: LNCaP; experiment: Induction of apoptosis in human LNCAP cells assessed as decrease in procaspase-9 expression at 30 uM after 24 hrs by Western blot; procedure, shortened: as §1
[13] = tested on: LNCaP; experiment: Induction of apoptosis in human LNCAP cells assessed as inhibition of DHT-induced PSA protein expression at 30 uM after 24 hrs by Western blot
Procedure, shortened: (§3)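 LNCaP cells were grown 48 h in RPMI 1640 with 10% FBS, then exposed 24 h to compound given in ethanol. This was followed by 2 h with or without DHT (0.1 and 1 nM). Lysate protein was measured by BCA, run on SDS–PAGE and blotted to nitrocellulose. Blots were probed with primary and peroxidase-conjugated secondary antibodies, with chemiluminescent detection.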

[14] = tested on: LNCaP; experiment: Induction of apoptosis in human LNCAP cells assessed as inhibition of AR mRNA transcription at 30 uM after 24 hrs by RT-PCR in presence of DHT; procedure, shortened: as §2
[15] = tested on: LNCaP; experiment: Induction of apoptosis in human LNCAP cells assessed as decrease in Bcl2 levels at 30 uM after 48 hrs by Western blot; procedure, shortened: as §1
[16] = tested on: LNCaP; experiment: Induction of apoptosis in human LNCAP cells assessed as inhibition of PSA protein expression at 30 uM by Western blot; conditions: TDE = time-dependent effect
[17] = tested on: LNCaP; experiment: Induction of apoptosis in human LNCAP cells assessed as inhibition of DHT-induced AR protein expression at 30 uM after 24 hrs by Western blot; procedure, shortened: as §3
[18] = tested on: LNCaP; experiment: Induction of apoptosis in human LNCAP cells assessed as DNA fragmentation at 30 uM by TUNEL assay
Procedure, shortened: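 Cells were treated for the indicated times, then fixed and permeabilized. They were stained with fluorescent TUNEL reagent and analysed by flow cytometry for DNA fragmentation.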

Measured: Activity

C/C=C(\Cc1ccccc1)C(=O)CC(O)CCO (stereo not drawn)
active: [1] tde | [2] tde | [3] | [4] | [5] | [6] | [7] tde | [8] | [9] | [10] | [11] | [12] | [13] | [14] | [15] | [16] tde | [17] | [18]
